Laboratory results: ChEMBL document CHEMBL4602722, “Structural Studies on the Inhibitory Binding Mode of Aromatic Coumarinic Esters to Human Kallikrein-Related Peptidase 7” (J Med Chem, 2020)
The source made the active and inactive calls. The calls are words filed in the database; no cut-off is given here.

Tests used:
[1] = molecular target: Kallikrein-7 (Homo sapiens) (UniProt P49862); experiment: Inhibition of N-terminal SUMO and His6-tagged human KLK7 assessed as protease activity by measuring fluorogenic peptide substrate NFF-3 cleavage (reference value: >400 pmol/(min.ug)
[2] = Stability in 100% DMSO at -20 degC for several months by ESI-MS and 1H NMR spectroscopy; format: physicochemical
[3] = molecular target: Kallikrein-7 (Homo sapiens) (UniProt P49862); experiment: Inhibition of N-terminal SUMO and His6-tagged human KLK7 expressed in Escherichia coli Rosetta (DE3) pLysS assessed as reduction in covalent KLK7-vaspin complex formation using compound pre-treated KLK7 incubated for 60 mins by Coomassie-staining based SDS-PAGE method
Summary of the method: (§1)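 KLK7 was pre-treated with 1 mM compound (10 % DMSO, 37 °C, 30 min) and concentrated on a 5 kDa spin column. It was then mixed with vaspin at a 3:1 molar ratio (3.15 μM KLK7, 1.05 μM vaspin) in 50 mM Tris, 150 mM NaCl, pH 8.0 (elsewhere stated as pH 7.5) at room temperature for up to 60 min. Time-point samples were boiled 5 min in reducing SDS buffer, run on 12 % gels and Coomassie-stained.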

[4] = molecular target: Kallikrein-7 (Homo sapiens) (UniProt P49862); experiment: Inhibition of N-terminal SUMO and His6-tagged human KLK7 assessed as reduction in vaspin-N-terminal cleavage using compound pre-treated KLK7 incubated for 60 mins by Coomassie-staining based SDS-PAGE method; summary of the method: as §1
[5] = molecular target: Kallikrein-7 (Homo sapiens) (UniProt P49862); experiment: Covalent binding affinity to of N-terminal SUMO and His6-tagged human KLK7 expressed in Escherichia coli Rosetta (DE3) pLysS assessed as compound binding to His57 of catalytic triad by mass spectrometry

Sequence of Kallikrein-7 (Homo sapiens) (P49862 30-253 limits assumed): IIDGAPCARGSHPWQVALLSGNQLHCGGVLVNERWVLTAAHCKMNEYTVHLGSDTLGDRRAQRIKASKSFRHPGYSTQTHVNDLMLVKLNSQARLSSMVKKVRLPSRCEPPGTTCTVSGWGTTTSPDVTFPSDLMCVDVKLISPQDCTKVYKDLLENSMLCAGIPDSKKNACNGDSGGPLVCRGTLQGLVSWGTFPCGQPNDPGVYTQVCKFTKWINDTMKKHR

Activity [1] | Stability [2] | inhibition [3] | inhibition [4] | Activity [5] | SMILES
< 0.1 pmol/min/µg | Stable | Active | inactive | Active | O=C(Oc1cccc(Br)c1)c1cc2cc(CCl)ccc2oc1=O
< 0.1 pmol/min/µg |  | Active | inactive |  | O=C(Oc1cccc(I)c1)c1cc2cc(CCl)ccc2oc1=O
< 0.1 pmol/min/µg |  | Active | inactive |  | O=C(Oc1cccc(Cl)c1)c1cc2cc(CCl)ccc2oc1=O
